The text below walks through data of ChEMBL document CHEMBL3232760 (Bioorg Med Chem, 2014).

pIC50: −log10 of the molar value. Activity calls are given as the source filed them. No cut-off for these calls is given here. A value given as a limit tells only on which side of the number the result lay.

Holding throughout (format): cell-based
In experiment [1] the target is T1, Steryl-sulfatase (Homo sapiens) (UniProt P08842).
T1 sequence (whole entry): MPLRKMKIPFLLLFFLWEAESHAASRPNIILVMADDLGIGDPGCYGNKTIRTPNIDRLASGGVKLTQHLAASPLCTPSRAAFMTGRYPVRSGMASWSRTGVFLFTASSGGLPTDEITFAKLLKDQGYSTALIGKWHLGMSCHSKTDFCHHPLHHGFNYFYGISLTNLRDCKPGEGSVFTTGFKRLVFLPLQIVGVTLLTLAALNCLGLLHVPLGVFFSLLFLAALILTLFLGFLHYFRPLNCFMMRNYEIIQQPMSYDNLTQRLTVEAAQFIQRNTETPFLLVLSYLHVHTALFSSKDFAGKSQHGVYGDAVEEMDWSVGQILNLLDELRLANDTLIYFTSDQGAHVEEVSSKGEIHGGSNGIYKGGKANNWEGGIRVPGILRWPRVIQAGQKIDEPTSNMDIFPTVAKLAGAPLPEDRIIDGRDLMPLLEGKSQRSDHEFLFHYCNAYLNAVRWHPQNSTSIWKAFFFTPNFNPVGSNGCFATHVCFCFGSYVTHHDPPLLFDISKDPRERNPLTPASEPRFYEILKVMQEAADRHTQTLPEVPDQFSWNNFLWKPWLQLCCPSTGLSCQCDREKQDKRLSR
The experiment can be described thus: Inhibition of steroid sulfatase in human MCF7 cells assessed as conversion of [3H]E1S to [3H]E1 and [3H]E2 at 1 uM after 5 hrs by liquid scintillation counting. The gist of the method:
(§1)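 MCF-7 homogenate (freeze–thaw five times, diluted in Tris–EDTA, centrifuged 15,000g 4 °C 15 min, supernatant adjusted to 0.2 mg/mL protein by Bradford) incubated with [3H]E1S (final 10 nM) and inhibitor at 37 °C for 5 h. Toluene extraction of [3H]E1 plus [3H]E2, liquid scintillation counting; 1 uM STX64 defined 100%; triplicate.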

For experiment [2], the target named is T1, Steryl-sulfatase (Homo sapiens). Put plainly: Inhibition of steroid sulfatase in human MCF7 cells assessed as conversion of [3H]E1S to [3H]E1 and [3H]E2 at 0.1 uM after 5 hrs by liquid scintillation counting. The gist of the method:
as §1

Experiment [3] addresses T2, Estrogen receptor (Homo sapiens, UniProt P03372).
T2 sequence (P03372 whole entry): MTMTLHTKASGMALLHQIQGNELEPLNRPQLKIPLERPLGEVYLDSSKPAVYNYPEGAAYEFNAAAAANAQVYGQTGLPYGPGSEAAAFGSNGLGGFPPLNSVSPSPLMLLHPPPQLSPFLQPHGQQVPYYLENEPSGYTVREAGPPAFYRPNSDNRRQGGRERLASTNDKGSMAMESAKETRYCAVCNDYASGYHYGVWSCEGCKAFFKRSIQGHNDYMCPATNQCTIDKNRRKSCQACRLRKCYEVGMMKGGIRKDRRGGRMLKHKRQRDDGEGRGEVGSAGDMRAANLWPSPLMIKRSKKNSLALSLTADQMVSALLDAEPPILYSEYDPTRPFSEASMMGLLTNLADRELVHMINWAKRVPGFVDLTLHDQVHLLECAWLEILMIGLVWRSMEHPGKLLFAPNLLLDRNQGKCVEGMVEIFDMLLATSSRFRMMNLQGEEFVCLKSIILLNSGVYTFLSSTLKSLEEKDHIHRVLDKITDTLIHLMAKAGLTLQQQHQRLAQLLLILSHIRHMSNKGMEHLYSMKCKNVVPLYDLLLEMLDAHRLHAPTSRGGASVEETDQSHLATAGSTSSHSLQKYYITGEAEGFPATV
Put plainly: Antagonist activity at human Gal4-fused ER-alpha expressed in HEK293 cells assessed as inhibition of 17beta-estradiol-induced effect by luciferase reporter gene assay. In outline: (§2)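 With 0.3 nM 17beta-estradiol present, HEK293 cells calcium phosphate cotransfected with GAL4-responsive luciferase reporter, ER plasmid and beta-galactosidase were treated 8 h post-transfection for 16–20 h. Normalized luciferase, triplicate means; antagonism expressed as IC50 (nM).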
For orientation: In a reporter assay the amount or activity of a reporter protein is the signal.

For experiment [4], the target named is T3, Estrogen receptor beta (Homo sapiens, UniProt Q92731). The experiment can be described thus: Agonist activity at human Gal4-fused ER-beta expressed in HEK293 cells at 10 uM by luciferase reporter gene assay relative to 17beta-estradiol. In outline: (§3)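 Agonist mode: HEK293 cells in phenol-red-free DMEM with 5% FBS, 37 °C, 5% CO2, calcium phosphate cotransfected with GAL4-responsive MH100(UAS)x4-tk-LUC reporter, ER receptor fragment plasmid and beta-galactosidase plasmid. Compound added 8 h post-transfection, cells harvested 16–20 h later. Luciferase normalized to beta-galactosidase, triplicate means.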

Experiment [5] addresses T2, Estrogen receptor. The experiment can be described thus: Agonist activity at human Gal4-fused ER-alpha expressed in HEK293 cells by luciferase reporter gene assay. In outline:
(§4)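 GAL4-ER fusion reporter in HEK293 (phenol-red-free DMEM, 5% FBS), calcium phosphate transfection with MH100(UAS)x4-tk-LUC and beta-galactosidase control; compounds given 8 h after transfection, harvest at 16–20 h. Luciferase/beta-galactosidase ratio, triplicate means; agonism expressed as EC50 (nM).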

Experiment [6] addresses T3, Estrogen receptor beta. Put plainly: Agonist activity at human Gal4-fused ER-beta expressed in HEK293 cells by luciferase reporter gene assay. The gist of the method:
as §4

For experiment [7], the target named is T4, Estrogen receptor (Homo sapiens) (UniProt P03372).
T4 sequence (whole entry): T2 sequence (P03372 whole entry)
The experiment can be described thus: Antagonist activity at human Gal4-fused ER-alpha expressed in HEK293 cells assessed as inhibition of 17beta-estradiol-induced effect at 3 uM by luciferase reporter gene assay. In outline:
(§5)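 Antagonist mode in transfected HEK293 GAL4-ER luciferase system, with cells co-treated with 0.3 nM 17beta-estradiol. Compound added 8 h post-transfection, 16–20 h treatment, luciferase normalized to beta-galactosidase, triplicate means.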

Experiment [8] has as its target T3, Estrogen receptor beta. The experiment can be described thus: Antagonist activity at human Gal4-fused ER-beta expressed in HEK293 cells assessed as inhibition of 17beta-estradiol-induced effect at 3 uM by luciferase reporter gene assay. The gist of the method:
as §5

The target in experiment [9] is T3, Estrogen receptor beta. Put plainly: Antagonist activity at human Gal4-fused ER-beta expressed in HEK293 cells assessed as inhibition of 17beta-estradiol-induced effect by luciferase reporter gene assay. As to conditions: for IC50: hek293. In outline: as §2
The target in experiment [10] is T4, Estrogen receptor (Homo sapiens). The experiment can be described thus: Agonist activity at human Gal4-fused ER-alpha expressed in HEK293 cells at 10 uM by luciferase reporter gene assay relative to 17beta-estradiol. In outline: as §3
The target in experiment [11] is T5, Steryl-sulfatase (Homo sapiens, UniProt P08842).
T5 sequence (P08842 whole entry): T1 sequence (whole entry)
Put plainly: Inhibition of steroid sulfatase in human MCF7 cells assessed as conversion of [3H]E1S to [3H]E1 and [3H]E2 after 5 hrs by liquid scintillation counting. The gist of the method:
as §1

Experiment [12] deals with T3, Estrogen receptor beta. The experiment can be described thus: Antagonist activity at human Gal4-fused ER-beta expressed in HEK293 cells assessed as inhibition of 17beta-estradiol-induced effect at 1 uM by luciferase reporter gene assay. The gist of the method:
as §5

T3 sequence (Q92731 whole entry, the tested form may be a part): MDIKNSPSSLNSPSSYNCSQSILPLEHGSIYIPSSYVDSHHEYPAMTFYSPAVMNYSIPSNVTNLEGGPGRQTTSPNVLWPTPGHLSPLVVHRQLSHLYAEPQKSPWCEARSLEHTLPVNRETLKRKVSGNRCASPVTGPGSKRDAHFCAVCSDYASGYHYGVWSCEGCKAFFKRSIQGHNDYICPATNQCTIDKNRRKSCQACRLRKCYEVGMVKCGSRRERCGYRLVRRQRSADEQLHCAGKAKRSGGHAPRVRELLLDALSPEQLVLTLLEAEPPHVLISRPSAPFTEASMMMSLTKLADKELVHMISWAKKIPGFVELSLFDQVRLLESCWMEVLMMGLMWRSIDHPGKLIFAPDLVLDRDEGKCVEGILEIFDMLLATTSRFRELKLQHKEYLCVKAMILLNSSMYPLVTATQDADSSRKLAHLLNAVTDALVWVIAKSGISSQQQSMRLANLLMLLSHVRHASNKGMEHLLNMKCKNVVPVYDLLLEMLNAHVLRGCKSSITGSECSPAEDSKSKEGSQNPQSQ

With `NS(=O)(=O)Oc1ccc2c3c(c(=O)oc2c1)CCCCC3`, the inhibition (as a rule, the drop in the measured response relative to a control, in per cent) in [1] is 100%.
Regarding `C[Si](C)(c1ccc(O)cc1)c1ccc(OS(N)(=O)=O)cc1`, the inhibition in experiment [2] came to 25.2%; in experiment [1], 76.4%.
In the case of `CCC(CC)(c1ccc(O)cc1)c1ccc(O)cc1`, the pIC50 (in general, the negative decadic logarithm of the IC50, by convention in mol/L) in [3] is 6.93. Further, the Activity in experiment [4] amounted to 9.3%. For the same molecule, the EC50 entry in [5] was “Not Active”.
Take `CCC(CC)(c1ccc(O)c(C)c1)c1ccc(O)c(C)c1`: the pIC50 in experiment [3] was 8.45. Further, the EC50 entry in experiment [5] and in [6] was “Not Active” throughout.
Consider `CCCCC(CCCC)(c1ccc(OS(N)(=O)=O)c(C)c1)c1ccc(OS(N)(=O)=O)c(C)c1`, for which the inhibition came out at 10.3% in experiment [2], 28% in [1] and 42.5% in [7]. Also, the inhibition result in [8] was “inactive”.
On to `Oc1ccc(Cc2ccc(O)cc2)cc1`, for which, in experiment [7], the inhibition came to 22.6%. Moreover, in experiment [9], the IC50 result is “Not Active”.
As for `CCCCC(CCCC)(c1ccc(O)c(C)c1)c1ccc(O)c(C)c1`, the EC50 entry in [5] and in experiment [6] was “Not Active” in each case.
Consider `C[Si](C)(c1ccc(O)cc1)c1ccc(O)cc1`, for which the inhibition in [2] was below 10%; in [1], below 10%; in experiment [7], 50.9%. The same molecule showed an Activity in experiment [10] of 25.3%. In addition, the IC50 result in [9] is “Not Active”.
Take `NS(=O)(=O)Oc1ccc(Cc2ccc(OS(N)(=O)=O)cc2)cc1`: the figures for the inhibition in experiment [2], in experiment [1] and in experiment [8] were below 10%, 50.1% and 2.25%, respectively. Besides, in experiment [11], the pIC50 is 5.99. In experiment [5], the EC50 entry was “Active”.
Regarding `CCCC[Si](CCCC)(c1ccc(OS(N)(=O)=O)c(C)c1)c1ccc(OS(N)(=O)=O)c(C)c1`, the inhibition in experiment [2] is below 10%; in [1] it was 16.4%; in [7], 16.4%. Besides, the inhibition entry in [8] is “inactive”.
With `C[Si](C)(c1ccc(OS(N)(=O)=O)cc1)c1ccc(OS(N)(=O)=O)cc1`, the inhibition in [2] turned out to be 35.8%; in experiment [1], 81.9%. The values for the Activity in experiment [10] and in experiment [4] were 10.8% and 16.7%, respectively. For the same molecule, the inhibition result in [7] and in experiment [8] was “inactive” throughout.
In turn, `CCCC(CCC)(c1ccc(O)c(C)c1)c1ccc(O)c(C)c1` came in with an Activity in [4] of 6.1%. Moreover, the EC50 result in [5] was “Not Active”.
As for `CN(C)S(=O)(=O)Oc1ccc([Si](C)(C)c2ccc(OS(=O)(=O)N(C)C)cc2)cc1`, the inhibition in [2] and in experiment [1] was below 10% throughout.
Consider `CC[Si](CC)(c1ccc(O)c(C)c1)c1ccc(O)c(C)c1`, for which the negative logarithm of the IC50 (pIC50) in [3] is 7.53. The inhibition in experiment [8] came to 53.5%.
Consider `CCC[Si](CCC)(c1ccc(O)c(C)c1)c1ccc(O)c(C)c1`, for which the Activity in experiment [10] came to 5.6%; in experiment [4] it was 4.9%. Moreover, the pIC50 in experiment [3] is 7.58; in experiment [9] (read-out: IC50) it was 6.09.
As to `NS(=O)(=O)Oc1ccc(Sc2ccc(OS(N)(=O)=O)cc2)cc1`, the inhibition in experiment [2] came out at 57.1%; in [1] it was 89.7%. For the same molecule, the Activity in experiment [4] is 82.8%. Besides, in [8], the inhibition result was “inactive”. Moreover, in experiment [11], the pIC50 was 7.06. The EC50 entry in experiment [5] is recorded as “Active”.
Turning to `CC[Si](CC)(c1ccc(OS(N)(=O)=O)cc1)c1ccc(OS(N)(=O)=O)cc1`, the inhibition in experiment [2] amounted to 62%; in experiment [1] it was 96.4%; in [7], 100%; in experiment [8], 62.8%. In addition, the result in [10] was inactive. In addition, the Activity in [4] is 1.1%.
On to `CCC(CC)(c1ccc(OS(N)(=O)=O)cc1)c1ccc(OS(N)(=O)=O)cc1`, for which the inhibition in experiment [2] came to 11%; in experiment [1], 29.9%; in experiment [7] it was 53.2%; in experiment [8] it was 49.3%. Moreover, the result in experiment [10] and in experiment [4] was inactive.
As to `CCC[Si](CCC)(c1ccc(OS(N)(=O)=O)c(C)c1)c1ccc(OS(N)(=O)=O)c(C)c1`, the inhibition in experiment [2] is below 10%; in [1] it was 18.7%; in experiment [7], 87.1%; in [8], 18%.
For `CCCC(CCC)(c1ccc(OS(N)(=O)=O)c(C)c1)c1ccc(OS(N)(=O)=O)c(C)c1`, in that order: below 10%, 21.1%, 54.9% and 43.9%.
Consider `CC(C)(c1ccc(OS(N)(=O)=O)cc1)c1ccc(OS(N)(=O)=O)cc1`, for which the inhibition in [2] was below 10%; in [1], below 10%; in experiment [7], 6.63%; in experiment [8], 7.79%. The Activity in [10] was 9.5%. Moreover, the result in experiment [4] was inactive.
As to `CC[Si](CC)(c1ccc(OS(N)(=O)=O)c(C)c1)c1ccc(OS(N)(=O)=O)c(C)c1`, the inhibition worked out at 22.6% in experiment [2], 82.6% in experiment [1], 94.8% in experiment [7] and 47.2% in [8]. The result in [10] and in [4] was inactive. Besides, the negative-log IC50 (pIC50) in [11] was 6.77.
Molecule `CC(C)(c1ccc(O)cc1)c1ccc(O)cc1` [BISPHENOL A] registered an Activity in [10] of 28.7%. In experiment [7], the inhibition came to 36.1%. Further, the IC50 entry in experiment [9] is “Not Active”.
Regarding `CC[Si](CC)(c1ccc(O)cc1)c1ccc(O)cc1`, the Activity in experiment [10] worked out at 7.1%; in experiment [4], 11.9%. Also, the pIC50 in experiment [3] is 6.94. In addition, the inhibition in experiment [12] was determined as 53%.
Take `CCC(CC)(c1ccc(OS(N)(=O)=O)c(C)c1)c1ccc(OS(N)(=O)=O)c(C)c1`: the inhibition in experiment [2] is below 10%; in experiment [1], 25.4%; in experiment [7], 36.7%; in [8] it was 49.3%. Besides, the result in experiment [10] and in experiment [4] was inactive.
In experiment [10], `Oc1ccc(Sc2ccc(O)cc2)cc1` registered an Activity of 37.8%. Besides, the IC50 result in experiment [9] is “Not Active”.
